From paper PMC8276234 (Journal of medicinal chemistry, 2019)
Entries after “also recorded” stand apart in the source; their conditions may differ. Values belong to the compound of their own block, whether it stands above or below them.

Columns and labels:
PDI [1] = target: T1, PDI (Homo sapiens, UniProt P07237); assay: PDI reductase assay; format: biochemical; details: for PDI inhibitory activity (in words): PDI reductase assay; for fold reduction of potency: replacing the nitrile in BAP2 (6) and 32 with a trifluoromethyl group
Method in brief: (§1)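 N-terminal His-tagged human PDI was expressed in E. coli BL21(DE3) pLysS with 1 mM IPTG for 4 h at 37 °C. It was purified on Ni-NTA and dialyzed into 100 mM sodium phosphate, 2 mM EDTA, pH 7.0. PDI (0.4 μM) was preincubated 1 h with compound in phosphate/EDTA buffer with 8 μM DTT. DTT (500 μM) and bovine insulin (130 μM) were then added at room temperature. Aggregation was read at 620 nm. Percent activity came from the 0–80 min change, corrected for DTT alone.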

GBM cell = assay: Combination with As2O3, GBM cell proliferation; format: cell-based
MMP2 = assay: Gelatin zymography and Western blot of conditioned media; format: cell-based, human; details: U87MG cells, 10 μM (PACMA31 0.25 μM), 48 hours
Method in brief: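 U87MG cells (0.5 x 10^6/well) attached overnight and were serum-starved 12 h before treatment. Cleared conditioned media (5 µg protein) ran on 10% SDS-PAGE with 0.1% gelatin. Gels were washed in 2.5% Triton X-100 Tris/CaCl2/ZnCl2 buffer, incubated overnight at 37 °C, then Coomassie R-250 stained and destained. Cleaved MMP2 in media was also assessed by Western blot.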

C53S/C397S PDI = C53S/C397S PDI (Homo sapiens, UniProt P07237, C397S/C53S); assay: Thermal shift assay, C53S/C397S PDI; format: binding; details: 100 μM
Method in brief: (§2)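 Purified PDI (wild-type, C53S/C397S or H256A; 0.5 mg/mL in 50 mM Tris, pH 7.0) was mixed with compound in DMSO and ROX dye. Samples were heated from 25 to 99 °C at 1 °C/min. Boltzmann melting temperature was compared with the 5% DMSO control.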

H256A PDI [2] = target: T2, H256A PDI (Homo sapiens, UniProt P07237, H256A); assay: PDI reductase assay, H256A mutant PDI; format: biochemical; details: 10 μM
Method in brief: as §1

H256A PDI [3] = target: T2, H256A PDI; assay: Thermal shift assay, H256A PDI; format: binding; details: 100 μM
Method in brief: as §2

wild-type PDI = wild-type PDI (Homo sapiens, UniProt P07237); assay: Thermal shift assay, wild-type PDI; format: binding; details: for increase of melting temperature: recombinant PDI, dose-dependent, up to 100 μM; for stabilization of PDI to thermal denaturation: 100 μM
Method in brief: as §2

MMP9 = assay: Western blot of cell lysates, MMP9; format: cell-based, human; details: U87MG cells, 10 μM (PACMA31 0.25 μM), 48 hours
Method in brief: (§3)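 Treated U87MG cells were lysed by sonication in Tris/NaCl/Triton X-100/SDS buffer (pH 7.4) and spun at 13,500×g, 4 °C, 10 min. Protein was quantified by BCA. 30 μg per lane ran on 10% gels and transferred to PVDF. Primary antibodies were applied overnight at 4 °C. Fluorescent secondaries were imaged.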

PDI [4] = target: T1, PDI; assay: PDI reductase assay after competition with N-acetyl cysteine; format: biochemical; details: compound 40 μM; 0, 1, 2 or 5 mM NAC
Method in brief: as §1

D54 cells = assay: Clonogenic survival assay with ionizing radiation; format: cell-based; details: 1 μM, 0-6 Gy
Method in brief: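 D54 monolayer cells (37 °C, 5% CO2, mycoplasma-tested, STR-authenticated) were irradiated at 0, 1, 2, 4 or 6 Gy and plated immediately at 200, 200, 400, 600 and 1000 cells/well. Test compounds (1 μM), reference inhibitor (0.05 μM) or DMSO were added. After 10–12 days, colonies were stained with 0.1% crystal violet.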

b’ domain of PDI = b’ domain of PDI (Homo sapiens, UniProt P07237); assay: ANS spectral scan; format: binding; details: 5 μM PDI, 100 μM compound
Method in brief: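 Human PDI was preincubated with 100 μM compound or matching DMSO in TBS at 37 °C for 1 h. ANS was then added, followed by 20 min in the dark at 25 °C. Fluorescence spectrum: Ex 370 nm, Em 400–700 nm.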

[5] = tested on: HFF-1 normal human fibroblast cells; assay: MTT assay in normal fibroblasts; format: cell-based; details: potency in NU04 versus HFF-1 cells
A172 cells = assay: Transwell migration assay; format: cell-based, human; details: 4 hours
Method in brief: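 Treated A172 cells (1 x 10^5) were seeded into inserts with 8.0 µm PET membranes in serum-free medium. The lower well held DMEM with 10% FBS, and FBS-free wells served as control. After 4 h, cells were Giemsa-stained and 5 fields per well were imaged at 10X.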

U87MG cells = assay: Bromouridine RNA sequencing; format: cell-based, human; details: 10 μM compound 18, U87MG cells, 4 hours
Method in brief: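 U87MG cells exposed to test compound or DMSO for 4 h, with 2 mM bromouridine added for the last 30 min. Total RNA was TRIzol-extracted, and Bru-labelled RNA was captured on anti-BrdU antibody magnetic beads, then sequenced. Reads were mapped to hg19. Genes were filtered to size >300 bp and mean RPKM >0.5, and ranked by transcription fold change versus control for pre-ranked GSEA.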

GRP78 = assay: Western blot, GRP78 expression; format: cell-based, human; details: U87MG cells; 20 μM (PACMA31 1.0 μM), 24 hours
Method in brief: as §3

EIF2α = assay: Western blot, phosphorylation of EIF2α; format: cell-based, human; details: U87MG and A172 cells; 20 μM (PACMA31 1.0 μM), 2 hours
Method in brief: as §3

T2 sequence (P07237 18-508 H256A): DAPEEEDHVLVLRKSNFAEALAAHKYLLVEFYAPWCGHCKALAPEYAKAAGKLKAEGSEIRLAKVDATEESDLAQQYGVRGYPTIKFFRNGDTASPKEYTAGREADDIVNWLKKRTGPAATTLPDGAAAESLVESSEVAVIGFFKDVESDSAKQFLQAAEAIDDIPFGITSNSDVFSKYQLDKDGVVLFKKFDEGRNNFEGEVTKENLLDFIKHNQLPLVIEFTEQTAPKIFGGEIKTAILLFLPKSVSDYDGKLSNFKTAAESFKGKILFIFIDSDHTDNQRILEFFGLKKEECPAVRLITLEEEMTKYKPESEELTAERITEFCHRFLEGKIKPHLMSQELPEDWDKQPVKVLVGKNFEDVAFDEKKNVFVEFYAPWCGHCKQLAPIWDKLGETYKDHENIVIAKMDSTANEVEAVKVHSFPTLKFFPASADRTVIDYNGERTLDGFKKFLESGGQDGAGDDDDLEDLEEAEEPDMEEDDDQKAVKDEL
Chain of C53S/C397S PDI (P07237 18-508 C53S/C397S): as the sequence (P07237 18-508 H256A) above, with C36S, A239H, C380S counted along it
Chain of wild-type PDI (P07237 18-508): as the sequence (P07237 18-508 H256A) above, with A239H counted along it
T1 sequence (P07237 18-508): as the sequence (P07237 18-508 H256A) above, with A239H counted along it
Chain of b’ domain of PDI (P07237 18-508): as the sequence (P07237 18-508 H256A) above, with A239H counted along it

SMILES: N#Cc1cccc(/C=C/C(=O)c2ccc(Br)cc2)c1 [Compound 10, (E)-3-(3-(4-Bromophenyl)-3-oxoprop-1-en-1-yl)benzonitrile]
- fold decrease in the inhibition of PDI activity (PDI [1]; replacement of the hydroxyl group (6) with bromine): 2 fold

SMILES: N#Cc1cccc(/C=C/C(=O)c2ccc(S(N)(=O)=O)cc2)c1 [Compound 13, (E)-4-(3-(3-Cyanophenyl)acryloyl)benzenesulfonamide]
- inhibition of GBM cell proliferation in combination with As2O3 (GBM cell): synergistically

SMILES: CCN(CC)S(=O)(=O)c1ccc(C(=O)/C=C/c2cccc(C#N)c2)cc1 [Compound 15, (E)-4-(3-(3-Cyanophenyl)acryloyl)-N,N-diethylbenzenesulfonamide]
- inhibition of GBM cell proliferation in combination with As2O3 (GBM cell): synergistically

SMILES: O=C(/C=C/c1cccc(C(F)(F)F)c1)c1ccc(O)cc1 [Compound 55, (E)-1-(4-Hydroxyphenyl)-3-(3-(trifluoromethyl)phenyl)prop-2-en-1-one]
- fold reduction of potency (PDI [1]): 2 to 4 fold

SMILES: COc1ccc(C(=O)/C=C/c2cccc(C#N)c2)cc1 [Compound 8, (E)-3-(3-(4-Methoxyphenyl)-3-oxoprop-1-en-1-yl)benzonitrile]
- effect on ANS fluorescence (b’ domain of PDI): did not hinder dye fluorescence

SMILES: CN(C)S(=O)(=O)c1ccc(C(=O)/C=C/c2cccc(C#N)c2)cc1 [Compound 14, (E)-4-(3-(3-Cyanophenyl)acryloyl)-N,N-dimethylbenzenesulfonamide]
- inhibition of GBM cell proliferation in combination with As2O3 (GBM cell): synergistically

SMILES: CCCCCN(CCCCC)S(=O)(=O)c1ccc(C(=O)/C=C/c2cccc(O)c2)cc1 [Compound 59, (E)-4-(3-(3-Hydroxyphenyl)acryloyl)-N,N-dipentylbenzenesulfonamide]
- stabilization (thermal shift) in the C53S/C397S mutant (C53S/C397S PDI): not abolished
- activity against H256A mutant PDI (H256A PDI [2]): active against the H256A mutant; also recorded: not His256-dependent
- effect on ANS fluorescence (b’ domain of PDI): competes with ANS
- Fold Difference [5]: 3.8
- stabilization (thermal shift) in the H256A mutant (H256A PDI [3]): not abolished
- transwell migration (A172 cells; 30 μM): inhibited migration
- increase of melting temperature (wild-type PDI): more than 1 °C
- MMP9 expression (MMP9): decreased
- activity after competition with N-acetyl cysteine (NAC) (PDI [4]): abolished by 5 mM NAC, but not by lower concentrations

SMILES: CCCCCN(CCCCC)S(=O)(=O)c1ccc(C(=O)/C=C/c2cccc(C#N)c2)cc1 [Compound 18, (E)-4-(3-(3-Cyanophenyl)acryloyl)-N,N-dipentylbenzenesulfonamide]
- transwell migration (A172 cells; 10 μM): inhibited migration
- transwell migration (A172 cells; 30 μM): inhibited migration
- stabilization of PDI to thermal denaturation (wild-type PDI): did not stabilize PDI
- MMP9 expression (MMP9): decreased
- Fold Change in transcription, AKAP5 (U87MG cells): −3.4
- Fold Change in transcription, ANKRD36B (U87MG cells): −2.8
- Fold Change in transcription, BARD1 (U87MG cells): −2.3
- Fold Change in transcription, BBS10 (U87MG cells): −2.3
- Fold Change in transcription, CCNA2 (U87MG cells): −2.3
- Fold Change in transcription, CHSY3 (U87MG cells): −2.6
- Fold Change in transcription, DUT (U87MG cells): −2.3
- Fold Change in transcription, FBXO43 (U87MG cells): −2.7
- Fold Change in transcription, FPGT (U87MG cells): −2.3
- Fold Change in transcription, HIST1H2BC (U87MG cells): −2.3
- Fold Change in transcription, KCTD4 (U87MG cells): −2.8
- Fold Change in transcription, LYPD6 (U87MG cells): −3.1
- Fold Change in transcription, MYBL1 (U87MG cells): −2.6
- Fold Change in transcription, SLITRK5 (U87MG cells): −3.6
- Fold Change in transcription, ST8SIA4 (U87MG cells): −3.1
- Fold Change in transcription, ZNF404 (U87MG cells): −2.7

SMILES: N#Cc1cccc(/C=C/C(=O)c2cnccn2)c1 [Compound 29, (E)-3-(3-Oxo-3-(pyrazin-2-yl)prop-1-en-1-yl)benzonitrile]
- effect on ANS fluorescence (b’ domain of PDI): did not hinder dye fluorescence

SMILES: C[C@]12CC[C@@H]3c4ccc(O)cc4CC[C@H]3[C@@H]1CC[C@@H]2O [estradiol, reference compound]
- stabilization (thermal shift) in the C53S/C397S mutant (C53S/C397S PDI): but not the C53S/C397S mutant
- stabilization (thermal shift) in the H256A mutant (H256A PDI [3]): abolished
- stabilization of PDI to thermal denaturation (wild-type PDI): stabilizes PDI to thermal denaturation
- increase of melting temperature (wild-type PDI): more than 1 °C

SMILES: C#CC(=O)N(c1ccc(OC)cc1OC)C(C(=O)NCC(=O)OCC)c1cccs1 (stereo not drawn) [PACMA31, reference compound]
- MMP2 activity and secretion (MMP2): inhibit MMP2 activity and secretion
- expression of GRP78 (GRP78): increase in expression of GRP78
- effect on ANS fluorescence (b’ domain of PDI): did not hinder dye fluorescence
- transwell migration (A172 cells; 30 μM): inhibited migration
- stabilization of PDI to thermal denaturation (wild-type PDI): does not stabilize PDI
- MMP9 expression (MMP9): decreased
- phosphorylation of EIF2α (EIF2α): did not induce phosphorylation of EIF2α
- activity after competition with N-acetyl cysteine (NAC) (PDI [4]): significantly abolished

SMILES: O=C(/C=C/c1ccccc1O)c1ccccc1O [NC588]
- PDI inhibitory activity (in words) (PDI [1]): inactive

The next lines start with results.

- stabilization (thermal shift) in the C53S/C397S mutant (C53S/C397S PDI): not abolished
- activity against H256A mutant PDI (H256A PDI [2]): abolished upon mutation
- stabilization (thermal shift) in the H256A mutant (H256A PDI [3]): not abolished
- increase of melting temperature (wild-type PDI): more than 1 °C
- activity after competition with N-acetyl cysteine (NAC) (PDI [4]): unaffected by up to 5 mM NAC
SMILES: O=C(/C=C/c1ccc(-c2cccnc2)cc1)c1cccc(O)c1 [Compound 68, (E)-1-(3-Hydroxyphenyl)-3-(4-(pyridin-3-yl)phenyl)prop-2-en-1-one]
- MMP2 activity and secretion (MMP2): inhibit MMP2 activity and secretion
- MMP9 expression (MMP9): decreased
- synergy with ionizing radiation (IR) (D54 cells): synergized with IR

- PDI inhibitory activity (in words) (PDI [1]): inactive
SMILES: O=C(/C=C/c1ccc(O)cc1)c1ccccc1O [NC587]

- PDI inhibitory activity (in words) (PDI [1]): inactive
SMILES: O=C(/C=C/c1cccc(O)c1)c1ccccc1O [NC589]

- fold reduction of potency (PDI [1]): 2 to 4 fold
SMILES: O=C(/C=C/c1ccc(C(F)(F)F)cc1)c1ccc(O)cc1 [Compound 57, (E)-1-(4-Hydroxyphenyl)-3-(4-(trifluoromethyl)phenyl)prop-2-en-1-one]

- stabilization (thermal shift) in the C53S/C397S mutant (C53S/C397S PDI): not abolished
- activity against H256A mutant PDI (H256A PDI [2]): abolished upon mutation
- stabilization (thermal shift) in the H256A mutant (H256A PDI [3]): not abolished
- increase of melting temperature (wild-type PDI): more than 1 °C
SMILES: COC(=O)c1cccc(/C=C/C(=O)c2cccc(O)c2)c1 [Compound 46, Methyl-(E)-3-(3-(3-hydroxyphenyl)-3-oxoprop-1-en-1-yl)benzoate]
- activity after competition with N-acetyl cysteine (NAC) (PDI [4]): abolished by 5 mM NAC, but not by lower concentrations

- stabilization of PDI to thermal denaturation (wild-type PDI): did not stabilize PDI
SMILES: O=C(/C=C/c1ccc(-c2ccncc2)cc1)c1cccc(O)c1 [Compound 69, (E)-1-(3-Hydroxyphenyl)-3-(4-(pyridin-4-yl)phenyl)prop-2-en-1-one]
